Reference: ChEMBL document CHEMBL3352644, “Selenadiazole derivatives as potent thioredoxin reductase inhibitors that enhance the radiosensitivity of cancer cells” (Eur J Med Chem, 2014)
Calls of active or inactive are those of the source.

Columns and labels:
A-375 [1] = experiment: Induction of apoptosis in human A375 cells assessed as caspase 3 activation at 2 ug/mL incubated for 6 hrs followed by irradiation with 8 Gy X-ray at 37 degC for 12 hrs by Western blotting method; assay type: functional, cell-based
Procedure, shortened: (§1)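 A375 cells treated with 2 µg/ml alone or with 8 Gy X-ray (6 h pretreatment, then 12 h; 18 h total). RIPA lysates (50 µg protein) run on SDS-PAGE and immunoblotted for caspases and PARP cleavage. Reprobed for β-actin as loading control.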

A-375 [2] = experiment: Reduction in Bcl-2 expression in human A375 cells at 4 ug/mL incubated for 6 hrs followed by irradiation with 8 Gy X-ray at 37 degC for 12 hrs by Western blotting method; assay type: functional, cell-based
Procedure, shortened: (§2)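 A375 cells given […] for 6 h, then 0 or 8 Gy X-ray at 1.5 Gy/min and 12 h further culture. Lysis in ice-cold RIPA, pH 7.4, with protease and phosphatase inhibitors; protein by BCA. […] protein per lane on SDS-PAGE, transferred to nitrocellulose. Blocked in 5% milk/TBST. Primary 1:1000, 10 h, 4 °C; HRP secondary 1:2000, 1.5 h.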

A-375 [3] = experiment: Induction of apoptosis in human A375 cells assessed as caspase 3 activation at 2 ug/mL incubated for 18 hrs by fluorometric assay; assay type: functional, cell-based
Procedure, shortened: (§3)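 Cells seeded at 1 × 10⁶ per 10 cm dish and treated with 2 µg/ml alone or with 8 Gy X-ray for 18 h total. RIPA lysates clarified by spinning at 12,000 rpm for 5 min; 80 µg protein given Ac-DEVD-AMC (caspase-3), Ac-IETD-AMC (caspase-8) or Ac-LEHD-AMC (caspase-9). Incubated 2 h at 37 °C in the dark; fluorescence at 380/440 nm.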

A-375 [4] = experiment: Cytotoxicity against human A375 cells after 18 hrs by MTT assay; assay type: functional, cell-based; details: A-375, 18 h
Procedure, shortened: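 A375 cells (DMEM, 10% FBS, 37 °C, 5% CO2) seeded at 4 × 10⁴ cells/well and grown to 70–80% confluence. Treated with 0, 1, 2, 4, 8, 16 or 32 µg/ml for 6 h, then given 0 or 8 Gy X-ray (linear accelerator, 1.5 Gy/min), then 12 h more at 37 °C. MTT 4 h, formazan dissolved in DMSO, read at 570 nm; % of control; three repeats.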

A-375 [5] = experiment: Induction of apoptosis in human A375 cells assessed as caspase 8 activation at 2 ug/mL incubated for 18 hrs by fluorometric assay; assay type: functional, cell-based; procedure, shortened: as §3
A-375 [6] = experiment: Induction of ROS generation in human A375 cells at 4 ug/mL […] by DCF and DHE dye based fluorescence assay; assay type: functional, cell-based
[7] = molecular target: MAP kinase p38 (Homo sapiens) (UniProt O15264+Q15759+Q16539+P53778); experiment: Induction of p38 phosphorylation in human A375 cells at 4 ug/mL incubated for 6 hrs followed by irradiation with 8 Gy X-ray at 37 degC for 12 hrs by Western blotting method; assay type: cell-based; details: A-375; procedure, shortened: as §2
A-375 [8] = experiment: Induction of cell cycle arrest in human A375 cells assessed as accumulation at G1/G0 phase at 4 ug/mL incubated for 18 hrs by propidium iodide staining based flow cytometry (reference value: 48.9%); assay type: functional
Procedure, shortened: (§4)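 A375 cells treated at 10 or 4 µg/ml for 6 h, given 0 or 8 Gy X-ray, then 12 h more. Trypsinized, washed in PBS, fixed overnight in ice-cold 75% ethanol at −20 °C. Stained with propidium iodide, 30 min at 37 °C in the dark; DNA content and sub-G1 population read by flow cytometry.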

A-375 [9] = experiment: Induction of ROS generation in human A375 cells at 2 ug/mL […] by DCF and DHE dye based fluorescence assay; assay type: functional, cell-based
A-375 [10] = experiment: Induction of apoptosis in human A375 cells assessed as caspase 3 activation at 2 ug/mL incubated for 6 hrs followed by irradiation with 8 Gy X-ray at 37 degC for 12 hrs by fluorometric assay; assay type: functional, cell-based; procedure, shortened: as §3
A-375 [11] = experiment: Induction of apoptosis in human A375 cells assessed as accumulation at subG1 phase at 4 ug/mL incubated for 6 hrs followed by irradiation with 8 Gy X-ray at 37 degC for 12 hrs by propidium iodide staining based flow cytometry (reference value: 2.3%); assay type: functional; procedure, shortened: as §4
A-375 [12] = experiment: Induction of cell cycle arrest in human A375 cells assessed as accumulation at S phase at 4 ug/mL incubated for 6 hrs followed by irradiation with 8 Gy X-ray at 37 degC for 12 hrs by propidium iodide staining based flow cytometry (reference value: 7.9%); assay type: functional; procedure, shortened: as §4
A-375 [13] = experiment: Induction of cell cycle arrest in human A375 cells assessed as accumulation at G1/G0 phase at 4 ug/mL incubated for 6 hrs followed by irradiation with 8 Gy X-ray at 37 degC for 12 hrs by propidium iodide staining based flow cytometry (reference value: 44.9%); assay type: functional; procedure, shortened: as §4
A-375 [14] = experiment: Cytotoxicity against human A375 cells pre-treated with 20 uM JNK inhibitor SP600125 for 1 hr followed by 8 ug/mL compound exposure for 18 hrs by MTT assay; assay type: functional, cell-based
Procedure, shortened: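 A375 cells pretreated 1 h with 20 µM SP600125 (JNK) or SB203580 (p38), then exposed to compound at 8 µg/ml for 18 h. Viability by MTT (formazan in DMSO, 570 nm), expressed as % of control.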

A-375 [15] = experiment: Increase in Bax expression in human A375 cells at 4 ug/mL incubated for 18 hrs by Western blotting method; assay type: functional, cell-based
Procedure, shortened: (§5)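 A375 cells pretreated 6 h with compound at 4 µg/ml, given 0 or 8 Gy X-ray, then incubated 12 h more. Lysed in RIPA buffer, pH 7.4, with protease and phosphatase inhibitors; 50 µg protein run on SDS-PAGE and blotted to nitrocellulose. Blocked in 5% milk; primary antibodies 1:1000, 10 h at 4 °C; HRP secondary 1:2000.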

[16] = molecular target: c-Jun N-terminal kinase, JNK (Homo sapiens) (UniProt P45983+P53779+P45984); experiment: Induction of JNK phosphorylation in human A375 cells at 4 ug/mL incubated for 6 hrs followed by irradiation with 8 Gy X-ray at 37 degC for 12 hrs by Western blotting method; assay type: cell-based; details: A-375; procedure, shortened: as §5
A-375 [17] = experiment: Induction of cell shrinkage in human A375 cells incubated for 6 hrs followed by irradiation with 8 Gy X-ray at 37 degC for 12 hrs by microscopy; assay type: functional, cell-based
Procedure, shortened: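 A375 cells in DMEM with 10% FBS, 37 °C, 5% CO2. Pretreated with agent 6 h, then 0 or 8 Gy X-ray from a linear accelerator at 1.5 Gy/min, room temperature. Incubated a further 12 h; morphology imaged.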

A-375 [18] = experiment: Induction of apoptosis in human A375 cells assessed as caspase 9 activation at 2 ug/mL incubated for 6 hrs followed by irradiation with 8 Gy X-ray at 37 degC for 12 hrs by fluorometric assay; assay type: functional, cell-based; procedure, shortened: as §3
A-375 [19] = experiment: Reduction in Trx expression in human A375 cells at 2 ug/mL after 18 hrs by Western blotting method; assay type: functional, cell-based
A-375 [20] = experiment: Increase in Bax expression in human A375 cells at 4 ug/mL incubated for 6 hrs followed by irradiation with 8 Gy X-ray at 37 degC for 12 hrs by Western blotting method; assay type: functional, cell-based; procedure, shortened: as §5
A-375 [21] = experiment: Induction of apoptosis in human A375 cells assessed as PARP cleavage at 2 ug/mL incubated for 6 hrs followed by irradiation with 8 Gy X-ray at 37 degC for 12 hrs by Western blotting method; assay type: functional, cell-based; procedure, shortened: as §1

COc1cc(-c2nc3cc(-c4ccc5n[se]nc5c4)ccc3[nH]2)cc(OC)c1OC
30.6%: Activity (A-375 [12])
active: Activity (A-375 [1]) | Activity (A-375 [2]) | Activity (A-375 [3]) | Activity (A-375 [5]) | Activity (A-375 [6]) | Activity [7] | Activity (A-375 [9]) | Activity (A-375 [10]) | Activity (A-375 [14]) | Activity (A-375 [15]) | Activity [16] | Activity (A-375 [17]) | Activity (A-375 [18]) | Activity (A-375 [19]) | Activity (A-375 [20]) | Activity (A-375 [21])
12.4 µg/mL: IC50 (A-375 [4])
21.6%: Activity (A-375 [8])
57.1%: Activity (A-375 [11])
47.3%: Activity (A-375 [13])
